ChEMBL document CHEMBL1221233, “4''-O-(omega-Quinolylamino-alkylamino)propionyl derivatives of selected macrolides with the activity against the key erythromycin resistant respiratory pathogens” (2010)
In brackets after ≈: the same amount, converted by molar mass.

Legend:
Assay type in all cases: functional
Streptococcus pyogenes [1] = assay: Antibacterial activity against efflux-mediated macrolide-resistance Streptococcus pyogenes 2 Finland by broth microdilution method
Summary of the method: (§1)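 MIC by CLSI broth microdilution. In the streptococcal medium, 5% horse serum replaced lysed blood. Compounds were tested as two-fold serial dilutions. Strains were first grown on Columbia agar with 5% sheep blood. The MIC was read as the lowest concentration inhibiting growth.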

Haemophilus influenzae = assay: Antibacterial activity against Haemophilus influenzae ATCC 49247 by broth microdilution method
Summary of the method: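 MIC by broth microdilution following CLSI guidelines, expressed in units of lg/mL. Twofold dilutions prepared in 96-well plates. H. influenzae grown on Mueller-Hinton chocolate agar before testing.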

Staphylococcus aureus [2] = assay: Antibacterial activity against inducible resistance to macrolide, licosamide and streptogramin Staphylococcus aureus 90256 by broth microdilution method
Summary of the method: (§2)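 Staphylococci were grown on Mueller-Hinton agar and then tested by CLSI-guideline broth microdilution against two-fold serial dilutions of compound. The result was recorded as the minimum inhibitory concentration.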

Streptococcus pyogenes [3] = assay: Antibacterial activity against constitutive MLS resistance sStreptococcus pyogenes 166 GR-Micro by broth microdilution method; summary of the method: as §1
Streptococcus pneumoniae [4] = assay: Antibacterial activity against inducible resistance to macrolide and constitutive resistance to lincosamide Streptococcus pneumoniae 134 GR M by broth microdilution method; summary of the method: as §1
Staphylococcus aureus [5] = assay: Antibacterial activity against efflux-mediated macrolide-resistance Staphylococcus aureus PK1 by broth microdilution method; summary of the method: as §2
Streptococcus pneumoniae [6] = assay: Antibacterial activity against efflux-mediated macrolide-resistance Streptococcus pneumoniae Ci137 by broth microdilution method; summary of the method: as §1
Streptococcus pneumoniae [7] = assay: Antibacterial activity against constitutive MLS resistance Streptococcus pneumoniae 58 by broth microdilution method; summary of the method: as §1

Compound	MIC (Streptococcus pyogenes [1])	MIC (Haemophilus influenzae)	MIC (Staphylococcus aureus [2])	MIC (Streptococcus pyogenes [3])	MIC (Streptococcus pneumoniae [4])	MIC (Staphylococcus aureus [5])	MIC (Streptococcus pneumoniae [6])	MIC (Streptococcus pneumoniae [7])
CC[C@H]1OC(=O)[C@H](C)[C@@H](O[C@H]2C[C@@](C)(OC)[C@@H](OC(=O)CCNCCNc3cc4c(cc3F)c(=O)c(C(=O)O)cn4C3CC3)[C@H](C)O2)[C@H](C)[C@@H](O[C@@H]2O[C@H](C)C[C@H](N(C)C)[C@H]2O)[C@](C)(O)C[C@@H](C)C(=O)[C@H](C)[C@@H](O)[C@]1(C)O	≤ 0.125 µg/mL	8 µg/mL (≈ 7.32 µM)	4 µg/mL (≈ 3.66 µM)	0.5 µg/mL (≈ 0.457 µM)	0.25 µg/mL (≈ 0.229 µM)	0.5 µg/mL (≈ 0.457 µM)	≤ 0.125 µg/mL	≤ 0.125 µg/mL
CC[C@H]1OC(=O)[C@H](C)[C@@H](O[C@H]2C[C@@](C)(OC)[C@@H](OC(=O)CCNCCCCNc3cc4c(cc3F)c(=O)c(C(=O)O)cn4C3CC3)[C@H](C)O2)[C@H](C)[C@@H](O[C@@H]2O[C@H](C)C[C@H](N(C)C)[C@H]2O)[C@](C)(O)C[C@@H](C)C(=O)[C@H](C)[C@@H](O)[C@]1(C)O	≤ 0.125 µg/mL	2 µg/mL (≈ 1.78 µM)	> 64 µg/mL	8 µg/mL (≈ 7.13 µM)	2 µg/mL (≈ 1.78 µM)	2 µg/mL (≈ 1.78 µM)	≤ 0.125 µg/mL	8 µg/mL (≈ 7.13 µM)
CC[C@H]1OC(=O)[C@H](C)[C@@H](O[C@H]2C[C@@](C)(OC)[C@@H](OC(=O)CCNCCNc3cc4c(=O)c(C(=O)O)cn(C5CC5)c4cc3Cl)[C@H](C)O2)[C@H](C)[C@@H](O[C@@H]2O[C@H](C)C[C@H](N(C)C)[C@H]2O)[C@](C)(O)C[C@@H](C)C(=O)[C@H](C)[C@@H](O)[C@]1(C)O	≤ 0.125 µg/mL	2 µg/mL (≈ 1.8 µM)	4 µg/mL (≈ 3.6 µM)	≤ 0.125 µg/mL	≤ 0.125 µg/mL	0.5 µg/mL (≈ 0.451 µM)	≤ 0.125 µg/mL	≤ 0.125 µg/mL
CC[C@H]1OC(=O)[C@H](C)[C@@H](O[C@H]2C[C@@](C)(OC)[C@@H](OC(=O)CCNCCNc3ccc4c(c3)c(=O)c(C(=O)O)cn4C3CC3)[C@H](C)O2)[C@H](C)[C@@H](O[C@@H]2O[C@H](C)C[C@H](N(C)C)[C@H]2O)[C@](C)(O)C[C@@H](C)C(=O)[C@H](C)[C@@H](O)[C@]1(C)O	≤ 0.125 µg/mL	1 µg/mL (≈ 0.93 µM)	4 µg/mL (≈ 3.72 µM)	≤ 0.125 µg/mL	≤ 0.125 µg/mL	8 µg/mL (≈ 7.44 µM)	≤ 0.125 µg/mL	≤ 0.125 µg/mL
CC[C@H]1OC(=O)[C@H](C)[C@@H](O[C@H]2C[C@@](C)(OC)[C@@H](OC(=O)CCNCCCNc3cc4c(cc3F)c(=O)c(C(=O)O)cn4C3CC3)[C@H](C)O2)[C@H](C)[C@@H](O[C@@H]2O[C@H](C)C[C@H](N(C)C)[C@H]2O)[C@](C)(O)C[C@@H](C)C(=O)[C@H](C)[C@@H](O)[C@]1(C)O	≤ 0.125 µg/mL	8 µg/mL (≈ 7.22 µM)	64 µg/mL (≈ 57.8 µM)	2 µg/mL (≈ 1.81 µM)	2 µg/mL (≈ 1.81 µM)	1 µg/mL (≈ 0.903 µM)	≤ 0.125 µg/mL	0.25 µg/mL (≈ 0.226 µM)
CC[C@H]1OC(=O)[C@H](C)[C@@H](O[C@H]2C[C@@](C)(OC)[C@@H](OC(=O)CCNCCNc3cc4c(=O)c(C(=O)OC)cn(C5CC5)c4cc3Cl)[C@H](C)O2)[C@H](C)[C@@H](O[C@@H]2O[C@H](C)C[C@H](N(C)C)[C@H]2O)[C@](C)(O)C[C@@H](C)C(=O)[C@H](C)[C@@H](O)[C@]1(C)O	≤ 0.125 µg/mL	2 µg/mL (≈ 1.78 µM)	> 64 µg/mL	0.125 µg/mL (≈ 0.111 µM)	≤ 0.125 µg/mL	16 µg/mL (≈ 14.2 µM)	≤ 0.125 µg/mL	≤ 0.125 µg/mL
CC[C@H]1OC(=O)[C@H](C)[C@@H](O[C@H]2C[C@@](C)(OC)[C@@H](OC(=O)CCNCCNc3ccc4c(=O)c(C(=O)O)cn(C)c4c3)[C@H](C)O2)[C@H](C)[C@@H](O[C@@H]2O[C@H](C)C[C@H](N(C)C)[C@H]2O)[C@](C)(O)C[C@@H](C)C(=O)[C@H](C)[C@@H](O)[C@]1(C)O	1 µg/mL (≈ 0.953 µM)	8 µg/mL (≈ 7.62 µM)	4 µg/mL (≈ 3.81 µM)	≤ 0.125 µg/mL	≤ 0.125 µg/mL	1 µg/mL (≈ 0.953 µM)	≤ 0.125 µg/mL	≤ 0.125 µg/mL
CC[C@H]1OC(=O)[C@H](C)[C@@H](O[C@H]2C[C@@](C)(OC)[C@@H](OC(=O)CCNCCNc3ccc4c(=O)c(C(=O)O)cn(CC)c4c3)[C@H](C)O2)[C@H](C)[C@@H](O[C@@H]2O[C@H](C)C[C@H](N(C)C)[C@H]2O)[C@](C)(O)C[C@@H](C)C(=O)[C@H](C)[C@@H](O)[C@]1(C)O	≤ 0.125 µg/mL	2 µg/mL (≈ 1.88 µM)	1 µg/mL (≈ 0.94 µM)	≤ 0.125 µg/mL	≤ 0.125 µg/mL	0.5 µg/mL (≈ 0.47 µM)	≤ 0.125 µg/mL	≤ 0.125 µg/mL
CC[C@H]1OC(=O)[C@H](C)[C@@H](O[C@H]2C[C@@](C)(OC)[C@@H](OC(=O)CCNCCNc3ccc4c(=O)c(C(=O)O)cn(C5CC5)c4c3)[C@H](C)O2)[C@H](C)[C@@H](O[C@@H]2O[C@H](C)C[C@H](N(C)C)[C@H]2O)[C@](C)(O)C[C@@H](C)C(=O)[C@H](C)[C@@H](O)[C@]1(C)O	≤ 0.125 µg/mL	2 µg/mL (≈ 1.86 µM)	8 µg/mL (≈ 7.44 µM)	≤ 0.125 µg/mL	≤ 0.125 µg/mL	8 µg/mL (≈ 7.44 µM)	≤ 0.125 µg/mL	≤ 0.125 µg/mL
CC[C@H]1OC(=O)[C@H](C)[C@@H](O[C@H]2C[C@@](C)(OC)[C@@H](OC(=O)CCNCCCCNc3ccc4c(=O)c(C(=O)O)cn(C)c4c3)[C@H](C)O2)[C@H](C)[C@@H](O[C@@H]2O[C@H](C)C[C@H](N(C)C)[C@H]2O)[C@](C)(O)C[C@@H](C)C(=O)[C@H](C)[C@@H](O)[C@]1(C)O	0.25 µg/mL (≈ 0.232 µM)	> 32 µg/mL	> 32 µg/mL	16 µg/mL (≈ 14.9 µM)	2 µg/mL (≈ 1.86 µM)	4 µg/mL (≈ 3.71 µM)	4 µg/mL (≈ 3.71 µM)	4 µg/mL (≈ 3.71 µM)
CC[C@H]1OC(=O)[C@H](C)[C@@H](O[C@H]2C[C@@](C)(OC)[C@@H](OC(=O)CCNCCNc3ccc4c(=O)c(C(=O)O)cn(C)c4c3)[C@H](C)O2)[C@H](C)[C@@H](O[C@@H]2O[C@H](C)C[C@H](N(C)C)[C@H]2O)[C@](C)(O)C[C@@H](C)NC(=O)[C@H](C)[C@@H](O)[C@]1(C)O	2 µg/mL (≈ 1.88 µM)	16 µg/mL (≈ 15 µM)	32 µg/mL (≈ 30.1 µM)	0.5 µg/mL (≈ 0.47 µM)	1 µg/mL (≈ 0.94 µM)	4 µg/mL (≈ 3.76 µM)	1 µg/mL (≈ 0.94 µM)	1 µg/mL (≈ 0.94 µM)
CC[C@H]1OC(=O)[C@H](C)[C@@H](O[C@H]2C[C@@](C)(OC)[C@@H](OC(=O)CCNCCNc3ccc4c(=O)c(C(=O)O)cn(C5CC5)c4c3)[C@H](C)O2)[C@H](C)[C@@H](O[C@@H]2O[C@H](C)C[C@H](N(C)C)[C@H]2O)[C@](C)(O)C[C@@H](C)NC(=O)[C@H](C)[C@@H](O)[C@]1(C)O	≤ 0.125 µg/mL	8 µg/mL (≈ 7.34 µM)	64 µg/mL (≈ 58.7 µM)	32 µg/mL (≈ 29.3 µM)	64 µg/mL (≈ 58.7 µM)	64 µg/mL (≈ 58.7 µM)	≤ 0.125 µg/mL	32 µg/mL (≈ 29.3 µM)
CC[C@H]1OC(=O)[C@H](C)[C@@H](O[C@H]2C[C@@](C)(OC)[C@@H](OC(=O)CCNCCCCNc3ccc4c(=O)c(C(=O)O)cn(C)c4c3)[C@H](C)O2)[C@H](C)[C@@H](O[C@@H]2O[C@H](C)C[C@H](N(C)C)[C@H]2O)[C@](C)(O)C[C@@H](C)NC(=O)[C@H](C)[C@@H](O)[C@]1(C)O	8 µg/mL (≈ 7.32 µM)	> 32 µg/mL	> 32 µg/mL	32 µg/mL (≈ 29.3 µM)	16 µg/mL (≈ 14.6 µM)	16 µg/mL (≈ 14.6 µM)	4 µg/mL (≈ 3.66 µM)	32 µg/mL (≈ 29.3 µM)
CC[C@H]1OC(=O)[C@H](C)[C@@H](O[C@H]2C[C@@](C)(OC)[C@@H](OC(=O)CCNCCCCNc3ccc4c(=O)c(C(=O)O)cn(CC)c4c3)[C@H](C)O2)[C@H](C)[C@@H](O[C@@H]2O[C@H](C)C[C@H](N(C)C)[C@H]2O)[C@](C)(O)C[C@@H](C)NC(=O)[C@H](C)[C@@H](O)[C@]1(C)O	8 µg/mL (≈ 7.23 µM)	> 32 µg/mL	> 32 µg/mL	32 µg/mL (≈ 28.9 µM)	8 µg/mL (≈ 7.23 µM)	8 µg/mL (≈ 7.23 µM)	2 µg/mL (≈ 1.81 µM)	16 µg/mL (≈ 14.5 µM)
